# How the values were obtained:
# [1] = molecular target: T1, Muscarinic acetylcholine receptor M1 (Homo sapiens, UniProt P11229); test: biochemical; format: cell-based, CHO
# T1 sequence (P11229 whole entry): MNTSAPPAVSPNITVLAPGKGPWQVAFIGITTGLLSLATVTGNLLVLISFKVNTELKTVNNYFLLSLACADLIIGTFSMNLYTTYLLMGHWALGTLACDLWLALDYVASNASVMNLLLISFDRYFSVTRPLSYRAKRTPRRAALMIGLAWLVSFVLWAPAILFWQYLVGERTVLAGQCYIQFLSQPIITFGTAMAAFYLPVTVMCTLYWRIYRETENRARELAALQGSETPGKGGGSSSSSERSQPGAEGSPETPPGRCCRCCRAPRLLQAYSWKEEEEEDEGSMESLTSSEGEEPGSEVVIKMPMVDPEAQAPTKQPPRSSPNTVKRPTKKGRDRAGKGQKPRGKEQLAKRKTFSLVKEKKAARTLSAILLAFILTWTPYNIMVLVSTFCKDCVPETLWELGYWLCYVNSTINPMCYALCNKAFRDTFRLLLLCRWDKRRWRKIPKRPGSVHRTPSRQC
# [2] = molecular target: T2, Muscarinic acetylcholine receptor M2 (Homo sapiens, UniProt P08172); test: Binding affinity (Ki) against binding of [3H]NMS to membranes from CHO cells expressing cloned human Muscarinic acetylcholine receptor M2; format: cell membranes
# T2 sequence (P08172 whole entry): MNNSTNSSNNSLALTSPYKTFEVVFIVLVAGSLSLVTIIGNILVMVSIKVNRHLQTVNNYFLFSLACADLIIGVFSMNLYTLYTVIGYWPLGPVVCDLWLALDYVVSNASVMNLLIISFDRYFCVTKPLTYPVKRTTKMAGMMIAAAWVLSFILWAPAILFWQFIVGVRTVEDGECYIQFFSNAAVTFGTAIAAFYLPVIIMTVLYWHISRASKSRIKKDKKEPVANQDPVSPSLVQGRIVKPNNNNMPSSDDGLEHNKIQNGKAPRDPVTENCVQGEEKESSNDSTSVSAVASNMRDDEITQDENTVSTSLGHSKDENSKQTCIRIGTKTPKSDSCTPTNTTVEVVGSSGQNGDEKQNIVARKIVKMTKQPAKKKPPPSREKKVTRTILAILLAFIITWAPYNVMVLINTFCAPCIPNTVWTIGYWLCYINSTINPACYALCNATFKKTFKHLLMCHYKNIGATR
# [3] = molecular target: T3, Muscarinic acetylcholine receptor M5 (Homo sapiens, UniProt P08912); test: Binding affinity (Ki) against binding of [3H]NMS using membranes from CHO cells expressing cloned human Muscarinic acetylcholine receptor M5; format: cell membranes
# T3 sequence (P08912 whole entry): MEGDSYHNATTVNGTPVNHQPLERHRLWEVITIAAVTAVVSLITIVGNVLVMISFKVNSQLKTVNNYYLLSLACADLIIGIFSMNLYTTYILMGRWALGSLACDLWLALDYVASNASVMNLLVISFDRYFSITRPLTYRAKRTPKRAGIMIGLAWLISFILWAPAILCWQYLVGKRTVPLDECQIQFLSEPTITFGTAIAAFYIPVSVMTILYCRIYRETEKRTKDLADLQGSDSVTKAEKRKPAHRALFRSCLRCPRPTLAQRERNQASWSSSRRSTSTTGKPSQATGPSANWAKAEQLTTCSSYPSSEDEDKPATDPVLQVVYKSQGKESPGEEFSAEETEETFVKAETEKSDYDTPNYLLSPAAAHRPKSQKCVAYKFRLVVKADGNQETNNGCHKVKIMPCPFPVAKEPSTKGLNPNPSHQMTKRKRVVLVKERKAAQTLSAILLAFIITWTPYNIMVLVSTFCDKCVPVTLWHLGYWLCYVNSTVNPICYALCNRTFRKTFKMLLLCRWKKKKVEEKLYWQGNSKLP
# [4] = molecular target: Muscarinic acetylcholine receptor M3 (Homo sapiens, UniProt P20309); test: biochemical; format: cell-based, CHO
# Chain of Muscarinic acetylcholine receptor M3 (P20309 whole entry): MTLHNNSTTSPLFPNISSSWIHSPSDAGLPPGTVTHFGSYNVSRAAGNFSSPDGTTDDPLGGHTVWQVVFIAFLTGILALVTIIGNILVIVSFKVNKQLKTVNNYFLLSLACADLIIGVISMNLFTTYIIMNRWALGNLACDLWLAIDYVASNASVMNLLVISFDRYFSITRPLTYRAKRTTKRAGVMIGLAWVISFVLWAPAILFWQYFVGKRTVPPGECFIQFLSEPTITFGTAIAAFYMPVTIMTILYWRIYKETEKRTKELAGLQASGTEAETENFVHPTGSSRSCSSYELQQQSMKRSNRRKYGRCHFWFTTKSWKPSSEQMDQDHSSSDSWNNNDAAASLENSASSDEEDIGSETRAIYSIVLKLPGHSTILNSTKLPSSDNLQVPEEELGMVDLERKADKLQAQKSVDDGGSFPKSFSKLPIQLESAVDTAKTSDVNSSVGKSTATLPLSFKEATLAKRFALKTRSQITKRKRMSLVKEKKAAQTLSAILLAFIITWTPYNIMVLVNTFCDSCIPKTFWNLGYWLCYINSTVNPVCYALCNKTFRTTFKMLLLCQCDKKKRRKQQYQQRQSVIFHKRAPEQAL
# [5] = molecular target: T4, Muscarinic acetylcholine receptor M4 (Homo sapiens, UniProt P08173); test: Binding affinity (Ki) against binding of [3H]NMS using membranes from CHO cells expressing cloned human Muscarinic acetylcholine receptor M4; format: cell membranes
# T4 sequence (P08173 whole entry): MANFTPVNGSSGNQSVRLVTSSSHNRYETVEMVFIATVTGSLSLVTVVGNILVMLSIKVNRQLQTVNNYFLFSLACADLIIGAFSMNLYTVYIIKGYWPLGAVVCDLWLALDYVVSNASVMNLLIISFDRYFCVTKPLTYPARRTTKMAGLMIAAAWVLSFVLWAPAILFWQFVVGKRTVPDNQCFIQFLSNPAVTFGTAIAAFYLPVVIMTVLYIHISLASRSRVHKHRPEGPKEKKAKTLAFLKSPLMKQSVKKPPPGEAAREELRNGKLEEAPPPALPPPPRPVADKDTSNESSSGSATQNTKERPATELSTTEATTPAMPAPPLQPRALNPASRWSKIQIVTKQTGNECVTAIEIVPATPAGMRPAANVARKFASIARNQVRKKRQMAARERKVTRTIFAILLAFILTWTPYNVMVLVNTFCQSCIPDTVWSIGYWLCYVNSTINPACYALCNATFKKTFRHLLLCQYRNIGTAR
# [6] = tested on: Rattus norvegicus; test: 50% in vivo effective dose that inhibits ACh-induced pressor response (M1) in rat assay systems after intravenous administration was reported; format: functional
# [7] = tested on: Rattus norvegicus; test: 50% in vivo effective dose that inhibits Ach-induced bradycardia (M2) in rat assay systems after intravenous administration was reported; format: functional
# [8] = tested on: Rattus norvegicus; test: 50% in vivo effective dose that inhibits ACh-induced bronchoconstriction (M3) in rat assay systems after intravenous administration was reported; format: functional
# [9] = species: Homo sapiens; test: Selectivity ratio (m4/m3)
# In short: (§1)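 Binding affinities (Ki) were measured at each of the five muscarinic receptor subtypes (m1–m5), with the m3 receptor being human and expressed in CHO cells. The ratio compares the m4 or m5 Ki with the m3 Ki. Values are the mean of two or more independent assays.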
# [10] = species: Homo sapiens; test: Selectivity ratio (m5/m3)
# In short: as §1
SMILES,Ki [1] [nM],Ki [2] [nM],Ki [3] [nM],Ki [4] [nM],Ki [5] [nM],Selectivity [9],Selectivity [10],ED50 [6] [mg/kg],ED50 [7] [mg/kg],ED50 [8] [mg/kg]
O=C(CCCNC(=O)CC(c1ccccc1)(c1ccccc1)c1ccccc1)NCCC(=O)NCC1CCCN(CC2CCCCC2)C1 (configuration not stated),77,17,200,2.1,60,29,95,,,
O=C(CCCCCNC(=O)CC(c1ccccc1)(c1ccccc1)c1ccccc1)NC[C@H]1CCCN(CC2CCCCC2)C1,110,72,210,1,30,30,200,,,
CN1[C@@H]2CC[C@H]1C[C@@H](OC(=O)C(CO)c1ccccc1)C2 (some centres not stated) [ATROPINE],,,,,,,,0.016,0.0052,0.0043
O=C(CCCNC(=O)CNC(=O)CC(c1ccccc1)(c1ccccc1)c1ccccc1)NCC1CCCN(CC2CCCCC2)C1 (configuration not stated),300,270,1100,3.3,74,22,320,,,
O=C(CCNC(=O)CC(c1ccccc1)(c1ccccc1)c1ccccc1)NCCC(=O)NC[C@H]1CCCN(CC2CCCCC2)C1,36,44,30,0.76,31,41,40,,,

# Continued, in another order:
Ki [1] [nM],Ki [2] [nM],Ki [3] [nM],Ki [4] [nM],Ki [5] [nM],Selectivity [9],Selectivity [10],SMILES,ED50 [6] [mg/kg],ED50 [7] [mg/kg],ED50 [8] [mg/kg]
120,30,37,0.31,14,45,120,O=C(CCNC(=O)CNC(=O)CC(c1ccccc1)(c1ccccc1)c1ccccc1)NC[C@H]1CCCN(CC2CCCCC2)C1,> 3,1.55,0.015
14,0.82,150,0.25,2.3,9,580,O=C(NC[C@H]1CCCN(CC2CCCCC2)C1)[C@H]1CCCN1C(=O)[C@@H]1CCCN1C(=O)CC(c1ccccc1)(c1ccccc1)c1ccccc1,,,
150,13,2000,2.2,43,19,890,O=C(CNC(=O)[C@@H]1CCCN1C(=O)CC(c1ccccc1)(c1ccccc1)c1ccccc1)NC[C@H]1CCCN(CC2CCCCC2)C1,,,
150,12,58,0.27,11,42,210,O=C(CCNC(=O)[C@@H]1CCCN1C(=O)CC(c1ccccc1)(c1ccccc1)c1ccccc1)NC[C@H]1CCCN(CC2CCCCC2)C1,,,

# Reference: ChEMBL document CHEMBL1135983, “Cyclohexylmethylpiperidinyltriphenylpropioamide: a selective muscarinic M(3) antagonist discriminating against the other receptor subtypes” (J Med Chem, 2002)
